Source: article PMC11166183 (Inorganic chemistry, 2024)
Read-outs that look alike come from different tables or passages of the source.

Key:
SK-MEL-28 cells [1] = assay: Dark cytotoxicity and photocytotoxicity in normoxia, resazurin cell viability; type: cell-based, human
Summary of the method: (§1)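 Cells adhered 3–5 h at 37°C, then were dosed at 1 nM to 300 μM. After a 13–22 h DLI, light plates received 100 J cm−2 of broadband visible (400–700 nm, 21 mW cm−2), green (523 nm) or red (633 nm, ±2.5 nm, 18 mW cm−2) light. Dark plates stayed incubated. Viability was read by resazurin after 24 h at 37°C. EC50 came from sigmoidal fits; PI = dark EC50/light EC50.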

A549 cells = assay: as above; type: cell-based, human
Summary of the method: as §1

[2] = Lipophilicity by shake-flask method; type: physicochemical; conditions: chloride salts, 1-octanol / 10 mM phosphate buffer pH 7.4
SK-MEL-28 cells [3] = assay: Dark cytotoxicity and photocytotoxicity in hypoxia; type: cell-based, human; conditions: hypoxia 1% O2, regardless of light treatment
Summary of the method: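 Cells were moved to a 1% O2 chamber for 2–3 h after adhesion, then dosed (1 nM to 300 μM). After an 18 h DLI, dissolved O2 was checked by optical probe. Light plates were sealed with low-permeability film and illuminated outside the chamber (~1.5 h). All plates were then held in normoxia (37°C, 5% CO2) for 20–23 h before resazurin read-out. EC50 came from sigmoidal fits; PI = dark/light ratio. Each run was done in triplicate.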

[4] = any light condition (visible, 523 nm, 633 nm; 100 J cm−2), normoxia
[5] = read-out: dark EC50, no light, normoxia

| log Do/w [2] | Substance | drop in activity with green light versus visible light (SK-MEL-28 cells [1]; 523 nm vs visible, normoxia) [fold] | PI (dark EC50 / green EC50) (SK-MEL-28 cells [1]; 523 nm, 100 J cm−2, normoxia, representative replicate (repeat 0)) | EC50 (SK-MEL-28 cells [1]; read-out: green EC50, 523 nm, 100 J cm−2, normoxia, representative replicate (repeat 0)) [nM] | enhancement in visible photocytotoxicity relative to Ru-1T (SK-MEL-28 cells [1]; visible light, normoxia) [fold] | EC50 (A549 cells; read-out: visible EC50, visible light 400–700 nm, 100 J cm−2, normoxia) [nM] | PI (dark EC50 / visible EC50) (A549 cells; visible light 400–700 nm, 100 J cm−2, normoxia) | photocytotoxic activity (SK-MEL-28 cells [1]; [4]) | EC50 (SK-MEL-28 cells [1]; [5]) [nM] | photocytotoxic activity (A549 cells; [4]) | EC50 (A549 cells; [5]) [nM] | photocytotoxic effect (SK-MEL-28 cells [3]) |
| --- | --- | --- | --- | --- | --- | --- | --- | --- | --- | --- | --- | --- |
| positive | rac-[Ru(4,4′-btfmb)2(IP-2T)](Cl)2 [Ru-2T] | 3 | 91 | 1900 | 36 | 1370 | 127 | – | – | – | – | – |
| – | rac-[Ru(4,4′-btfmb)3](Cl)2 [[Ru(4,4′-btfmb)3]^2+, reference compound] | – | – | – | – | – | – | inactive | > 300000 | inactive | > 300000 | no photocytotoxic effect |
